Results: the RNAGym collection of RNA variant scans (doi:10.1126/science.aae0568)
Variants at the floor of the assay were thinned out.

B1: tRNA (parent)
chain: GUUCCGUUGGCGUAAUGGUAACGCGUCUCCCUCCUAAGGAGAAGACUGCGGGUUCGAGUCCCGUACGGAACG

Variants of: B1
Assay: yeast fitness relative to wild type (ratio to wild type); higher = fitter; tRNA-Arg(CCU), competitive growth, 37 C, YPD
Method in brief: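 For this measurement, the tRNA-Arg(CCU) gene was varied by chemical synthesis at a 3% per-site mutation rate across 69 sites, and each variant was placed at the native genomic locus in Saccharomyces cerevisiae. The pooled strains went through a 24-hour competition in YPD at 37°C in six parallel replicates, with amplicons from start and end populations read by 100-nucleotide paired-end sequencing. Darwinian fitness relative to wild type followed from the change in each genotype's frequency. Genotypes needed ≥ 100 starting reads, and estimates < 0.5 were set to 0.5.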

Variant	yeast fitness
A20U C24G A45G U53A	≤ 0.5
A20U A40U C46G C62G C66U A70C	0.573
A20U C34G G48C U59C	0.548
A20U C34G A42G A43U A65G	0.573
A20U A45C C55U A57U	≤ 0.5
A20U C61G A65U	≤ 0.5
A20G U26A U35A A37U	0.55
A20G G38C	0.789
A20U C61U G67U	≤ 0.5
A20U C34U G51C	≤ 0.5
A20G G23A A45U G56A	0.539
A20U C24U G48A C55U C60G	≤ 0.5
A20U C27G C34U U35C A36C	0.921
A20U G39A G51C C55G	≤ 0.5
A20U A45U C55G	0.533
A20U A21C A45U	0.675
A20U A42C A69U	0.564
A20U A45C G50A	0.675
A20U C31A C33G U47C C60A	≤ 0.5
A20U A42C A57C	≤ 0.5
A20G G23C G63C	0.613
A20G U28C G68C	0.664
A20U C49G A69U	0.677
A20U A36G C49U C55G	0.501

Variant	yeast fitness
A20U A36G U54C C55G	≤ 0.5
A20U A45C G51U A65G	≤ 0.5
A20U A21C C29U A57C	≤ 0.5
A20G G50C U54G	≤ 0.5
A20U C34A C49U G58C C62A A69C	≤ 0.5
A20G U28G A57U A70U	≤ 0.5
A20G G68U	0.866
A20G G68C	0.758
A20G U26A A45C	0.519
A20U C22G	0.633
A20U C24G	0.601
A20G G41A A70G	0.571
A20U A37C C46G	0.528
A20G C60G A70C	0.604
A20U A70U	0.988
A20U C27U U64C	0.954
A20G U35G	0.708
A20G U35C	0.836
A20U G38C C61G A69G	≤ 0.5
A20U G23A G68A A69U A70U	≤ 0.5
A20U A21C C22U U53C U64A	0.77
A20G G23A C33G A69U	≤ 0.5
A20G G67C	0.861
A20G G67U	0.965

Variant	yeast fitness
A20U C29G C33U A65C C66U	≤ 0.5
A20U A36G	0.766
A20U A36C	0.627
A20G G23A G38C	0.656
A20G U59G A65U	1.05
A20G U32A C34G A43G G50C U64A	≤ 0.5
A20U A69C	0.979
A20U A69U	1.05
A20U C27A A40G A69U	≤ 0.5
A20U C31A A37C A45G G68A	≤ 0.5
A20U A21C C27A G68A	≤ 0.5
A20G G56U A65G	0.587
A20U C27U C30A C33G A42G G51C	0.583
A20U A40C A42U	≤ 0.5
A20U G25A C27U	0.595
A20U C27G C30G A43G A65C G68C	≤ 0.5
A20U C55G C62U	0.508
A20U G25C C60G	0.676
A20U G23A C27U A65G G68C	≤ 0.5
A20U C34G A42G A43U G63A A65G	≤ 0.5
A20U G38A C55U A65G	≤ 0.5
A20U C46G	1.07
A20U C46U A70U	0.79
A20G G39U A40C	≤ 0.5

Variant	yeast fitness
A20G U28A A42G C55A C66A	≤ 0.5
A20U C55U G67A	≤ 0.5
A20G C60A A70U	0.605
A20U C49A	0.708
A20U C49U	0.899
A20G U59G	0.921
A20G U59A	0.79
A20G U59C	0.972
A20G G25A C66U	0.682
A20U C31U G38A A69C	≤ 0.5
A20G G41A C60G A65G	0.585
A20U C24U C30A C46G G48A	≤ 0.5
A20U A65G	0.986
A20U A65U	0.705
A20G U26A C61G A65C	0.518
A20U C33U C61U A70U	≤ 0.5
A20U C29G C61U	≤ 0.5
A20U G23A U28C C31U G39A G56A	≤ 0.5
A20G G58A A70C	0.836
A20U C62A	0.73
A20U C62U	1.02
A20U C34A G67A	≤ 0.5
A20U G39C G48C G52C U53A	≤ 0.5
A20U G25A	1.03

Variant	yeast fitness
A20U C29G A43U C66U	≤ 0.5
A20U C27U C30A C33G A42G G51C G68C	≤ 0.5
A20U C24G A70G	≤ 0.5
A20U A57C	0.644
A20U A57G	0.752
A20U C29U	0.714
A20U C29G	0.721
A20G U28C C49A	≤ 0.5
A20U C62U A70U	0.65
A20G G41A G67C	0.601
A20U C31U G51C	0.562
A20U C22U C33U	≤ 0.5
A20U C49U A65C	0.655
A20G G23C G38C	≤ 0.5
A20G G23A C33G	0.629
A20U C29G C49G U53A	≤ 0.5
A20G U28A A37G C55G	0.578
A20U A36C C49A C66G	≤ 0.5
A20U C27G	0.642
A20U C61A C62U A65U A69C	≤ 0.5
A20G U64G A70C	0.619
A20G U28G A57U C62U	≤ 0.5
A20U C34G G48C U59C C61U	0.791
A20U C46U G63A	0.777

Variant	yeast fitness
A20U A21G C31U C46A	≤ 0.5
A20U C29G A65U	≤ 0.5
A20G G51C C61G	0.546
A20U C22A A45C U53A	0.594
A20U C34G A42G A43U A65G A70U	≤ 0.5
A20U G23A C31U G39A G56A	≤ 0.5
A20G G23A C24G	≤ 0.5
A20U C31A	0.803
A20U C31U	0.926
A20G U64G	0.817
A20G U64C	0.929
A20G U64A	0.902
A20G U26A C66A	≤ 0.5
A20U G23A A65G G68C	0.513
A20U C24G C55A	≤ 0.5
A20U A45G C46U	0.836
A20U G38C A65G C66U	≤ 0.5
A20U C29U C30U U59A G67A	≤ 0.5
A20G U35C G56C G68C	≤ 0.5
A20U A40G G44C	≤ 0.5
A20G G48A	0.933
A20U A65U A70C	0.568
A20U C31G C55G C60G C66U	≤ 0.5
A20G G25C C61U A65G	0.647

Variant	yeast fitness
A20G G51A	0.859
A20G U35C A36G	0.727
A20U G38A C46A	0.541
A20U A45G C46U C66U A69U	≤ 0.5
A20U A36G C55U	0.573
A20U C49G U54C	≤ 0.5
A20U A21U A69U	0.675
A20U A21G C22A G48A C49G	≤ 0.5
A20U C29G C33U	0.609
A20G G50C C61A A69G	≤ 0.5
A20U G23A	0.822
A20U A21U A65U G67A	≤ 0.5
A20U A40U C46A	0.613
A20U C49U A69U	0.683
A20G G41A C61U	0.644
A20U A45C	0.621
A20U A45G	0.843
A20U C29U C30U U59A	0.636
A20G G25C C49U	0.76
A20G G25C C49A	≤ 0.5
A20U A43G A57C U59A A65C	≤ 0.5
A20G G25C C34U G41A C49G	≤ 0.5
A20U C24U C29G C49G G63C	≤ 0.5
